Assays:
HeLa = test: Antiproliferative activity against human HeLa cell line assessed as incorporation [14C]thymidine; format: functional, cell-based
How it was run: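 HeLa cervical carcinoma cells. Proliferation was read as ¹⁴C-thymidine incorporation into cellular DNA, and the IC₅₀ for inhibition of proliferation was derived from that.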

[1] = biological target: Cyclin-dependent kinase 1/cyclin B (Homo sapiens, UniProt P06493); test: Inhibition of CDK1/cyclinB by Flashplate assay; format: protein-complex assay
How it was run: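 CDK1 complexed with cyclin B phosphorylated a biotinylated histone-H1 peptide substrate using ³³P-γ-ATP. The substrate was immobilized in a Flashplate format, and inhibition was read as reduced ³³P incorporation into the substrate.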

Row | SMILES | IC50 (HeLa) [µM] | IC50 [1] [µM]
1 | N[C@H]1CC[C@H](Nc2nccc(-c3c[nH]c4ncccc34)n2)CC1 | 0.001 | 0.002
2 | CN(C)CCn1cc(-c2ccnc(NC3CCCCC3)n2)c2cccnc21 | 8.9 | –
3 | Cc1ccccc1Nc1nccc(-c2c[nH]c3ncccc23)n1 | – | 0.003
4 | Cc1cc(CCN2CCCCC2)ccc1Nc1nccc(-c2c[nH]c3ncccc23)n1 | 0.003 | 0.001
5 | Clc1ccccc1Nc1nccc(-c2c[nH]c3ncccc23)n1 | 0.14 | 0.009
6 | Cc1[nH]c2ncccc2c1-c1ccnc(N[C@H]2CC[C@H](N)CC2)n1 | 0.13 | 0.28
7 | COc1ccccc1Nc1nccc(-c2c[nH]c3ncccc23)n1 | 0.35 | –
8 | Oc1ccccc1Nc1nccc(-c2c[nH]c3ncccc23)n1 | 0.955 | –
9 | c1cnc2[nH]cc(-c3ccnc(NCC4CCCCC4)n3)c2c1 | 0.368 | –
10 | CCc1ccccc1Nc1nccc(-c2c[nH]c3ncccc23)n1 | 0.292 | –
11 | Cn1cc(-c2ccnc(NC3CCCCC3)n2)c2cccnc21 | 52.1 | > 10
12 | CS(=O)(=O)n1cc(-c2ccnc(NC3CCCCC3)n2)c2cccnc21 | 0.393 | –
13 | Fc1ccccc1Nc1nccc(-c2c[nH]c3ncccc23)n1 | 0.092 | –
14 | Cc1cc(CCN2CCOCC2)ccc1Nc1nccc(-c2c[nH]c3ncccc23)n1 | 0.003 | 0.0019
15 | c1ccc(Nc2nccc(-c3c[nH]c4ncccc34)n2)cc1 | 0.382 | –
16 | Brc1ccccc1Nc1nccc(-c2c[nH]c3ncccc23)n1 | 0.095 | 0.013
17 | Cc1ccc(Nc2nccc(-c3c[nH]c4ncccc34)n2)cc1 | 0.22 | –
18 | Cc1cc(CCN2CCCC2)ccc1Nc1nccc(-c2c[nH]c3ncccc23)n1 | 0.003 | 0.0006
19 | CC(=O)n1cc(-c2ccnc(NC3CCCCC3)n2)c2cccnc21 | 0.023 | –
20 | c1cnc2[nH]cc(-c3ccnc(NC4CCCCC4)n3)c2c1 | 0.031 | –
21 | FC(F)(F)c1ccccc1Nc1nccc(-c2c[nH]c3ncccc23)n1 | 0.392 | –
22 | Cc1cc(CCO)ccc1Nc1nccc(-c2c[nH]c3ncccc23)n1 | 0.011 | 0.0006
